The values below come from ChEMBL document CHEMBL4368918, “Structure-Based Design of Inhibitors Selective for Human Proteasome β2c or β2i Subunits” (J Med Chem, 2019).

The structures appear in SMILES notation. A value given as a limit tells only on which side of the number the result lay.

One may read the IC50 as the point on the concentration scale where inhibition reaches its midpoint. High values mean weaker potency in that assay, low ones greater potency in that assay.

The species entered for one assay is Homo sapiens. Description: Selectivity ratio of IC50 for 20S immunoproteasome beta 1 in human Raji cell lysates to IC50 for 20S constitutive proteasome beta 2 trypsin-like activity in human Raji cells. Type of assay: cell-based.
In the case of `COC1CCC(C[C@H](NC(=O)c2cnc(C)s2)C(=O)N[C@@H](CC(C)C)C(=O)N[C@H](/C=C/S(C)(=O)=O)Cc2ccc(CN)cc2)CC1` (some centres not stated), the Ratio IC50 was greater than 220.

The species entered for a further assay is Homo sapiens. Description: Selectivity ratio of IC50 for 20S immunoproteasome beta 5 in human Raji cell lysates to IC50 for 20S constitutive proteasome beta 2 trypsin-like activity in human Raji cells. Type of assay: cell-based.
`COC1CCC(C[C@H](NC(=O)c2cnc(C)s2)C(=O)N[C@@H](CC(C)C)C(=O)N[C@H](/C=C/S(C)(=O)=O)Cc2ccc(CN)cc2)CC1` (some centres not stated): the Ratio IC50 was greater than 220.

The target in a further assay is T1, Proteasome Macropain subunit MB1 (Homo sapiens, UniProt P28074).
T1 sequence (P28074 whole entry): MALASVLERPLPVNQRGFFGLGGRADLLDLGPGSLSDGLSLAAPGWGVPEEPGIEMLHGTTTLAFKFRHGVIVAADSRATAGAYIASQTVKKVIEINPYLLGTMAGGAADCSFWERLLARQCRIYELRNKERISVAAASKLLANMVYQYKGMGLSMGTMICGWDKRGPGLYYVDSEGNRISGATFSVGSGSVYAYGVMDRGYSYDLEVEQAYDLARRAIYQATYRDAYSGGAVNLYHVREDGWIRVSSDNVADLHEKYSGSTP
Description: Inhibition of 20S constitutive proteasome beta 5 chymotrypsin-like activity in human Raji cell lysates after 1 hr by competitive ABPP assay. Type of assay: subcellular, Lysate.
In turn, `COC1CCC(C[C@H](NC(=O)c2cnc(C)s2)C(=O)N[C@@H](CC(C)C)C(=O)N[C@H](/C=C/S(C)(=O)=O)Cc2ccc(CN)cc2)CC1` (some centres not stated) displayed an IC50 greater than 100 µM.

For the next assay, the target named is T2, Proteasome subunit beta type-6 (Homo sapiens, UniProt P28072).
T2 sequence (P28072 whole entry): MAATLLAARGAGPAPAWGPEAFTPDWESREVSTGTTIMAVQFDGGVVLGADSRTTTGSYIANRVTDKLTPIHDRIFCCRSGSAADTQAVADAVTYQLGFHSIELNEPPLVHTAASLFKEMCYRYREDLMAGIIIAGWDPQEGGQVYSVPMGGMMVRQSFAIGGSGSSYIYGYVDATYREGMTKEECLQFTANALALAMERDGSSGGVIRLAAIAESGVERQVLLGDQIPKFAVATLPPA
Description: Inhibition of 20S constitutive proteasome beta 1 caspase-like activity in human Raji cell lysates after 1 hr by competitive ABPP assay. Type of assay: subcellular, Lysate. In a few lines:
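Raji cells were sonicated in 3 volumes of Tris pH 7.5 lysis buffer containing DTT, MgCl₂, sucrose, 2 mM ATP and 0.05% digitonin. Lysate (5 μg protein, in buffer with 2 mM ATP and glycerol) was preincubated with inhibitor for 1 h at 37 °C, then with a cocktail of three fluorescent ABPs for 1 h. In-gel fluorescence densitometry was normalized to mock. IC50 came from the mean of three experiments.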
Molecule `COC1CCC(C[C@H](NC(=O)c2cnc(C)s2)C(=O)N[C@@H](CC(C)C)C(=O)N[C@H](/C=C/S(C)(=O)=O)Cc2ccc(CN)cc2)CC1` (some centres not stated) registered an IC50 greater than 100 µM.

Another assay concerns the target T3, Proteasome subunit beta type-9 (Homo sapiens, UniProt P28065).
T3 sequence (P28065 whole entry): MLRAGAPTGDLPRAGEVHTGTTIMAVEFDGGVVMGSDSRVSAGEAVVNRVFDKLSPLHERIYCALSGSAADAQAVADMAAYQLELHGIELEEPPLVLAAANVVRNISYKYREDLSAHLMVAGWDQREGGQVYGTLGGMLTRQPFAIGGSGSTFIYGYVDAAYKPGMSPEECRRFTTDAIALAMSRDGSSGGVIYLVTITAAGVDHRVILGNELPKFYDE
Description: Inhibition of 20S immunoproteasome beta 1 in human RPMI8226 cell lysates after 1 hr by coomassie brilliant blue staining-based fluorescence assay. Format: subcellular, Lysate. In a few lines: (§1)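 Living RPMI-8226 cells were grown in RPMI-1640 with 10% FCS. Cells at (5–8)×10⁵ cells/mL were exposed to inhibitor for 1 h at 37 °C, washed in PBS and lysed on ice for 1 h in digitonin/ATP buffer. Residual activity was read by cocktail-ABP labeling, SDS-PAGE and fluorescence densitometry relative to mock, with Coomassie staining correcting for loading. IC50 came from three independent experiments.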
In turn, `COC1CCC(C[C@H](NC(=O)c2cnc(C)s2)C(=O)N[C@@H](CC(C)C)C(=O)N[C@H](/C=C/S(C)(=O)=O)Cc2ccc(CN)cc2)CC1` (some centres not stated) had an IC50 greater than 10 µM.

For a further assay, the target named is T4, Proteasome subunit beta type-10 (Homo sapiens, UniProt P40306).
T4 sequence (P40306 whole entry): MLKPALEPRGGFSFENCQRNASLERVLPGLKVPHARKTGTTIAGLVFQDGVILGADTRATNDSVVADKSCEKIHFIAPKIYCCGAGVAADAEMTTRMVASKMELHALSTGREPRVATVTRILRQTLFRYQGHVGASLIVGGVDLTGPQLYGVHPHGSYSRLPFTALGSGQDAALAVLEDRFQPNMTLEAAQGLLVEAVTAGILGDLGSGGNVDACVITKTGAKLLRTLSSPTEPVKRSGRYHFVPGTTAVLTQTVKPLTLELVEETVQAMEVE
Description: Inhibition of 20S immunoproteasome beta 2 in human RPMI8226 cell lysates after 1 hr by coomassie brilliant blue staining-based fluorescence assay. Format: subcellular, Lysate.
Turning to `COC1CCC(C[C@H](NC(=O)c2cnc(C)s2)C(=O)N[C@@H](CC(C)C)C(=O)N[C@H](/C=C/S(C)(=O)=O)Cc2ccc(CN)cc2)CC1` (some centres not stated), the IC50 is greater than 10 µM.

The next assay is filed under the species Homo sapiens. Description: Selectivity ratio of IC50 for 20S constitutive proteasome beta 1 caspase-like activity in human Raji cell lysates to IC50 for 20S constitutive proteasome beta 2 trypsin-like activity in human Raji cells. Type of assay: cell-based.
Regarding `COC1CCC(C[C@H](NC(=O)c2cnc(C)s2)C(=O)N[C@@H](CC(C)C)C(=O)N[C@H](/C=C/S(C)(=O)=O)Cc2ccc(CN)cc2)CC1` (some centres not stated), the Ratio IC50 is greater than 220.

The next assay addresses T1, Proteasome Macropain subunit MB1. Description: Inhibition of 20S constitutive proteasome beta 5 chymotrypsin-like activity in human RPMI8226 cell lysates after 1 hr by coomassie brilliant blue staining-based fluorescence assay. Format: subcellular, Lysate. In a few lines: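 Cells at (5–8)×10⁵ cells/mL were exposed to inhibitor for 1 h at 37 °C, washed in PBS and lysed on ice for 1 h in digitonin/ATP buffer. Residual activity was read by cocktail-ABP labeling, SDS-PAGE and fluorescence densitometry relative to mock, with Coomassie staining correcting for loading. IC50 came from three independent experiments.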
`COC1CCC(C[C@H](NC(=O)c2cnc(C)s2)C(=O)N[C@@H](CC(C)C)C(=O)N[C@H](/C=C/S(C)(=O)=O)Cc2ccc(CN)cc2)CC1` (some centres not stated): the IC50 is greater than 10 µM.

For the next assay, the species on record is Homo sapiens. Description: Selectivity ratio of IC50 for 20S constitutive proteasome beta 5 chymotrypsin-like activity in human Raji cell lysates to IC50 for 20S constitutive proteasome beta 2 trypsin-like activity in human Raji cells. Format: cell-based.
Consider `COC1CCC(C[C@H](NC(=O)c2cnc(C)s2)C(=O)N[C@@H](CC(C)C)C(=O)N[C@H](/C=C/S(C)(=O)=O)Cc2ccc(CN)cc2)CC1` (some centres not stated), for which the Ratio IC50 was greater than 220.

The next assay concerns the target T5, Proteasome subunit beta type-8 (Homo sapiens, UniProt P28062).
T5 sequence (P28062 whole entry): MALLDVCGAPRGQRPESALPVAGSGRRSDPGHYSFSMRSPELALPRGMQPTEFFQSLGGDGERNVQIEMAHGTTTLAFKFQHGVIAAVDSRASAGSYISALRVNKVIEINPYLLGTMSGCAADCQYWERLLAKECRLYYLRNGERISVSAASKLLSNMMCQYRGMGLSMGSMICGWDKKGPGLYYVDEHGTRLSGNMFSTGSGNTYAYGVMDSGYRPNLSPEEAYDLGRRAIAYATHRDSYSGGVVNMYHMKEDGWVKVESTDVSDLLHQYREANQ
Description: Inhibition of 20S immunoproteasome beta 5 in human RPMI8226 cell lysates after 1 hr by coomassie brilliant blue staining-based fluorescence assay. Format: subcellular, Lysate. In a few lines:
as §1
`COC1CCC(C[C@H](NC(=O)c2cnc(C)s2)C(=O)N[C@@H](CC(C)C)C(=O)N[C@H](/C=C/S(C)(=O)=O)Cc2ccc(CN)cc2)CC1` (some centres not stated) had an IC50 greater than 10 µM.

The next assay is filed under the species Homo sapiens. Description: Selectivity ratio of IC50 for 20S immunoproteasome beta 2 (unknown origin) to IC50 for 20S constitutive proteasome beta 2 trypsin-like activity (unknown origin).
On to `COC1CCC(C[C@H](NC(=O)c2cnc(C)s2)C(=O)N[C@@H](CC(C)C)C(=O)N[C@H](/C=C/S(C)(=O)=O)Cc2ccc(CN)cc2)CC1` (some centres not stated), for which the Ratio IC50 is greater than 4.

Another assay concerns the target T4, Proteasome subunit beta type-10. Description: Inhibition of 20S immunoproteasome beta 2 (unknown origin) by cell based ABPP assay. In a few lines: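 Living RPMI-8226 cells, (5–8) ×10^5 cells/mL, exposed to inhibitor 1 h at 37 °C, washed, lysed in digitonin buffer 1 h on ice; residual activity labelled with cocktail ABPs, SDS-PAGE in-gel fluorescence, bands divided by mock, Coomassie staining to correct loading. IC50 from mean of three independent experiments.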
With `COC1CCC(C[C@H](NC(=O)c2cnc(C)s2)C(=O)N[C@@H](CC(C)C)C(=O)N[C@H](/C=C/S(C)(=O)=O)Cc2ccc(CN)cc2)CC1` (some centres not stated), the IC50 is greater than 1 µM.

The target of the next assay is T6, Proteasome subunit beta type-7 (Homo sapiens, UniProt Q99436).
T6 sequence (Q99436 whole entry): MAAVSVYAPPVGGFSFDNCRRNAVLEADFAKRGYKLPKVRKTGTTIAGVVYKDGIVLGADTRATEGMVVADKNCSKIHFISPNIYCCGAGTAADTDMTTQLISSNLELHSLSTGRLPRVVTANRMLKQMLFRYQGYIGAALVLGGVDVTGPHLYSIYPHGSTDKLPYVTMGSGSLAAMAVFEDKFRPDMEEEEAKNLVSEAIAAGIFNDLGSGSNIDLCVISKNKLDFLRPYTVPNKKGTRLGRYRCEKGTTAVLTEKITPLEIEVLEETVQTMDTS
Description: Inhibition of 20S constitutive proteasome beta 2 trypsin-like activity in human RPMI8226 cell lysates after 1 hr by coomassie brilliant blue staining-based fluorescence assay. Format: subcellular, Lysate.
`COC1CCC(C[C@H](NC(=O)c2cnc(C)s2)C(=O)N[C@@H](CC(C)C)C(=O)N[C@H](/C=C/S(C)(=O)=O)Cc2ccc(CN)cc2)CC1` (some centres not stated) came in with an IC50 greater than 10 µM.

The target of the next assay is T3, Proteasome subunit beta type-9. Description: Inhibition of 20S immunoproteasome beta 1 in human Raji cell lysates after 1 hr by competitive ABPP assay. Format: subcellular, Lysate. In short, it runs like this: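 Raji cells were sonicated in 3 volumes of Tris pH 7.5 lysis buffer containing DTT, MgCl₂, sucrose, 2 mM ATP and 0.05% digitonin. Lysate (5 μg protein, in buffer with 2 mM ATP and glycerol) was preincubated with inhibitor for 1 h at 37 °C, then with a cocktail of three fluorescent ABPs for 1 h. […] In-gel fluorescence densitometry was normalized to mock. IC50 came from the mean of three experiments.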
Consider `COC1CCC(C[C@H](NC(=O)c2cnc(C)s2)C(=O)N[C@@H](CC(C)C)C(=O)N[C@H](/C=C/S(C)(=O)=O)Cc2ccc(CN)cc2)CC1` (some centres not stated), for which the IC50 is greater than 100 µM.

For a further assay, the target named is T4, Proteasome subunit beta type-10. Description: Inhibition of 20S immunoproteasome beta 2 in human Raji cell lysates after 1 hr by competitive ABPP assay. Type of assay: subcellular, Lysate.
Consider `COC1CCC(C[C@H](NC(=O)c2cnc(C)s2)C(=O)N[C@@H](CC(C)C)C(=O)N[C@H](/C=C/S(C)(=O)=O)Cc2ccc(CN)cc2)CC1` (some centres not stated), for which the IC50 was determined as 3.1 µM.

A further assay is filed under the species Homo sapiens. Description: Selectivity ratio of IC50 for 20S immunoproteasome beta 2 in human Raji cell lysates to IC50 for 20S constitutive proteasome beta 2 trypsin-like activity in human Raji cells. Type of assay: cell-based.
For the molecule `COC1CCC(C[C@H](NC(=O)c2cnc(C)s2)C(=O)N[C@@H](CC(C)C)C(=O)N[C@H](/C=C/S(C)(=O)=O)Cc2ccc(CN)cc2)CC1` (some centres not stated), the Ratio IC50 was 7.

The target of a further assay is T5, Proteasome subunit beta type-8. Description: Inhibition of 20S immunoproteasome beta 5 in human Raji cell lysates after 1 hr by competitive ABPP assay. Type of assay: subcellular, Lysate.
`COC1CCC(C[C@H](NC(=O)c2cnc(C)s2)C(=O)N[C@@H](CC(C)C)C(=O)N[C@H](/C=C/S(C)(=O)=O)Cc2ccc(CN)cc2)CC1` (some centres not stated) showed an IC50 greater than 100 µM.
